# High-throughput results deposited in PubChem by several laboratories.
# NR2E3 ag-1: activates human NR2E3 receptor; CHO-S Gal4-NCOR/VP16-NR2E3 two-hybrid, luciferase; 360,000 tested, 0.35% active; inhibition of corepressor binding, % at 3.98 µM; Q9Y5X4;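 active means inhibition above the mean of all tested compounds plus 3 SD, cut at about 70% in these data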;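 further: 0% = DMSO with NR2E3 transfected cells and 100% = cells lacking NR2E3 construct; higher means lower luciferase signal from less NR2E3 corepressor binding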
# Target sequence (Q9Y5X4 whole entry, looked up, the tested form may be a part): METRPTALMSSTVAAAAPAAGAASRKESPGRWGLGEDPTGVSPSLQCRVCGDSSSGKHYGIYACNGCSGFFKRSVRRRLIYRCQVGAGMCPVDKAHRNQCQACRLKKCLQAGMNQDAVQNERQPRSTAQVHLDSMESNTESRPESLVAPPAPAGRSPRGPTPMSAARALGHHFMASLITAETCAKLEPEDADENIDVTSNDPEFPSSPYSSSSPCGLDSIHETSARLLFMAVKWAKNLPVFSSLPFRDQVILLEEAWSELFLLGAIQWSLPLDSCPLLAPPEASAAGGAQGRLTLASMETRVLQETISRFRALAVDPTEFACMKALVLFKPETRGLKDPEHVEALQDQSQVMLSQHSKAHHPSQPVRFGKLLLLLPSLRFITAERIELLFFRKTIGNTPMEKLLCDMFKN
# GalR3 antagonist: human GalR3 antagonism | inhibition, % at 3 µM | 360,000 tested, 0.44% active | HEK293 GalR3-CNG cAMP membrane potential fluorescence; galR3 body fused to GalR1 C-terminus | O60755 | AID 651719;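 active means inhibition above the screen-wide average plus 3 SD, cut at about 13% in these data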;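 further: forskolin and galanin both at EC90 stimulate the cells; cAMP rise reported by CNG channel membrane potential dye signal; 0% = forskolin plus galanin with DMSO and 100% = forskolin alone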
# GASC-1 inh: blocks human GASC-1 demethylase activity; Q9H3R0; GST-JMJD2C(1-420) H3K9me3 demethylation, DELFIA europium; inhibition, % at 2.35 µM; 330,000 tested, 0.069% active;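 active means more than half of a compound's replicate wells show inhibition beyond 50%, single wells judged on their own value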;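 further: signal counts dimethyl H3K9 product captured on neutravidin plate; 0% = median of DMSO wells and 100% = 0.3 times that DMSO median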
# NR2E3 ag-2: NR2E3 (human) agonism. inhibition of corepressor binding, % at 4.78 µM. AID 2300. GST-NR2E3/biotin-RetCOR TR-FRET, 1536-well. Q9Y5X4. 320,000 tested, 0.12% active;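 active means percent inhibition above the cutoff of mean plus 3 SD of all tested compounds, set per screening campaign, cut at about 20% in these data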;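 further: 0% = DMSO wells and 100% = biotin wells as full block of FRET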
#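 System: GST-tagged NR2E3 plus biotinylated RetCOR corepressor; Amount: 1.35 nM GST-tagged NR2E3 final; Dosing: single nominal compound dose of 4.8 µM; Schedule: 5 h incubation at 4 °C; Technique: TR-FRET with europium anti-GST and streptavidin-D2, 340 nm excitation; Controls: biotin wells as high control, 0.6% DMSO wells as low control.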
# Jurkat NFkB inh: lowers PMA/ionomycin-induced NF-kB signal in Jurkat cells; PMA/ionomycin-induced NF-kB luciferase reporter, luminescence; inhibition, % at 4 µM; AID 435003; 330,000 tested, 0.53% active; in the data active means inhibition above about 50%
# 697 NFkB inh: inhibitors of the PMA/ionomycin-induced NF-kB reporter in 697 B cells; 697 B-cell NF-kB luciferase reporter, 16 h; inhibition, % at 4 µM; 330,000 tested, 0.33% active; AID 435022; in the data active means inhibition above about 35%
# GalR3 conf: GalR3 (human) antagonism, confirmation | shares compounds with GalR3 antagonist | HEK293 GalR3 CNG cAMP biosensor, membrane potential fluorescence; galR3 fused to GalR1 carboxy tail; challenged with forskolin and galanin at EC90 | inhibition, % at 3 µM | 1,600 tested, 59% active;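 active means inhibition above the primary screen's cutoff, the mean inhibition of all screened compounds plus 3 SD, cut at about 13% in these data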;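 further: 0% = forskolin plus galanin and 100% = forskolin alone with DMSO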
# CNG parental: counter-screen for GalR3 antagonists: nonspecific agonists in parental HEK-CNG cells; activation, % at 3 µM; shares compounds with GalR3 antagonist; HEK293-CNG parental cells, cAMP membrane potential fluorescence; normalised: DMSO wells 0%, forskolin wells 100%; 1,600 tested, 10% active; in the data active means activation above about 1.3%
# The depositor's hits bear a star; . = not tested or not shown. Sampled rows, rich in hits. Any-hit rate of the full collection: about 1.5%.
SMILES,NR2E3 ag-1,GalR3 antagonist,GASC-1 inh,NR2E3 ag-2,Jurkat NFkB inh,697 NFkB inh,GalR3 conf,CNG parental
COc1ccc(NC(=O)C2Cc3c(-c4cccc(C(C)=O)c4)ccnc3O2)cc1OC (configuration not stated),38,61*,.,.,.,.,104*,0
Cc1nnc2c3ccccc3c(-c3cccc4ccccc34)nn12,3,-3,.,.,.,.,.,.
COc1ccc(-c2nc(C#N)c(NC(C)c3ccccc3)o2)cc1OC (configuration not stated),-23,20*,8,5,-19,3,39*,0
COc1ccccc1NS(=O)(=O)c1ccc(N/N=C(\C)C(C)C)c([N+](=O)[O-])c1,.,33*,-43,-6,29,-53,13*,-2
O=C(Cn1nc(C(=O)O)c2ccccc2c1=O)Nc1cccc(S(=O)(=O)N2CCCCC2)c1,-19,13*,.,.,2,-5,58*,-1
COc1cccc(NC(=O)CN2CCN(C(=O)c3ccco3)CC2)c1,-15,-3,33,-1,3,12,.,.
O=C(CCN1C(=O)/C(=C/c2ccccc2F)SC1=S)NCCCN1CCOCC1,11,-9,2,0,-12,-24,.,.
N#Cc1cccc(C(=O)C(=O)N2CCC(Cc3ccccc3)CC2)c1,.,-7,.,.,.,.,.,.
CC(=O)Nc1ccc(S(=O)(=O)NCCSCc2cccc(Cl)c2)cc1,-10,2,-8,-4,8,-9,.,.
COc1ccccc1-n1c(-c2cc(-c3ccc(F)cc3)n[nH]2)n[nH]c1=S,-18,14*,0,-2,19,17,13*,0
O=C(c1ccco1)N1c2ccccc2Sc2ccccc21,5,-6,4,1,0,-7,.,.
O=C1NC[C@H](CCCCN2C[C@H](Cc3ccccc3)N(CCc3ccc(O)cc3)C(=O)C2=O)N(CCc2ccccc2)C1=O,-3,-4,.,.,.,.,.,.
COc1cc(C(=O)NCCc2cc3c(OC)ccc(OC)c3[nH]c2=O)cc(OC)c1OC,9,14*,1,1,-5,1,15*,0
Cc1ccc(N2C(=O)c3ccccc3NC2C(C)Cc2ccc3c(c2)OCO3)cc1 (configuration not stated),-105,39*,-2,-1,-14,6,48*,0
Cc1ccc(OCC(=O)N/N=C2/SCC(=O)N2Cc2ccccc2)cc1,7,-7,-3,-1,-4,-11,.,.
COc1cc(C2Nc3ccc4ncccc4c3C3=C2C(=O)CCC3)cc(OC)c1O (configuration not stated),-65,13*,26,1,4,-17,6,0
O=c1oc2ccccc2c2c1C(c1ccc(Cl)cc1)Nc1ccc3ccccc3c1-2 (configuration not stated),-17,15*,31,4,18,-31,-2,0
CC1(Cc2ccc(Cl)s2)C(=O)Nc2c(Cl)ccc(Cl)c21 (configuration not stated),12,-6,.,.,.,.,.,.
O=C(Nc1ccc(F)c(Cl)c1)c1cc(C2CCCN(S(=O)(=O)c3cccc4cccnc34)C2)on1 (configuration not stated),-38,13*,.,.,.,.,6,-1
Cc1cccc2cc3c(NC(=O)C(C)(C)C)nn(CC(C)C)c3nc12,-27,-11,-12,4,-6,-12,.,.
COc1cccc(C=Nc2ccc(N3CCOCC3)cc2)c1O,1,-6,0,-2,-6,5,.,.
CCOC(=O)c1[nH]c2ccc(OC)cc2c1NS(=O)(=O)c1ccc(Cl)s1,-6,103*,-10,1,-3,-19,92*,0
O=C(O)CNC(=O)c1ccc(S(=O)(=O)N2CCOCC2)cc1,-16,-4,-1,3,3,4,.,.
Cn1nc(CC(=O)NC2CCCCCCCCCCC2)c2ccccc2c1=O,-11,-2,29,-5,5,-37,.,.
CN1OC[C@@H]2CN(C(=O)c3ccc(C#N)cc3)[C@H](c3cccc(Br)c3)C[C@@H]21,.,0,.,.,.,.,.,.
SMILES,NR2E3 ag-1,GalR3 antagonist,GASC-1 inh,NR2E3 ag-2,Jurkat NFkB inh,697 NFkB inh,GalR3 conf,CNG parental
CC(C)=C1Cc2ccccc2C1=O,-2,13*,1,-2,-3,10,0,0
CCOc1cc(CNc2nn[nH]n2)ccc1OCC(=O)NC(C)(C)C,-13,-6,41,-1,-2,14,.,.
CCCn1c(=N)c(C(=O)NC2CCCC2)cc2c(=O)n3cccc(C)c3nc21,-22,-2,-1,0,-11,26,.,.
O=C(O)[C@H](Cc1ccccc1)NC(=O)N1CCN(c2ccc(F)cc2)CC1,-8,2,-6,3,-9,2,.,.
O=[N+]([O-])c1cccc(C2=NCCC(c3ccccc3)O2)c1 (configuration not stated),5,22*,-13,0,6,0,4,0
O=C(Cn1[nH]c(=O)c2ccccc2c1=O)OCC(=O)c1ccc(Br)cc1,-11,-5,3,1,11,19,.,.
CCOC(=O)c1cnc(-n2nc(C)cc2C)nc1NNc1ncc(-c2ccccc2)cn1,.,.,-10,6,5,-1,.,.
CN1C(=O)C2(c3ccccc31)C1CCCC=C1C(C#N)=C(N)C2(C#N)C#N (configuration not stated),1,1,-4,2,9,3,.,.
O=C(NCc1ccccc1)c1cc(C2CCCN(S(=O)(=O)c3ccccc3)C2)on1 (configuration not stated),-3,-4,.,.,.,.,.,.
CC(CCc1ccc(O)cc1)NCc1ccc(Br)cc1 (configuration not stated),18,31*,20,7,10,-13,58*,1
Cc1nnc(NC(=O)C2CC(=O)N(c3ccc4c(c3)OCCO4)C2)s1 (configuration not stated),10,-1,7,6,20,9,.,.
COc1ccc(NS(=O)(=O)c2ccc3oc(SC(C)C(N)=O)nc3c2)cc1 (configuration not stated),42,24*,-10,1,16,-40,0,0
COc1ccccc1C(=O)Nc1nnc([C@H]2C[C@H](O)[C@@H](CO)O2)s1,-1,25*,.,.,.,.,-2,0
